Test results taken from ChEMBL document CHEMBL4196017, “Design, synthesis and identification of silicon-containing HCV NS5A inhibitors with pan-genotype activity” (Eur J Med Chem, 2018).

Tests used:
[1] = Ratio of drug uptake in Sprague-Dawley rat liver to plasma at 10 mg/kg, ig administered as single dose measured after 0.5 hrs by UPLC-MS/MS analysis; assay type: ADME, organism-based; settings: po
Mus musculus [2] = assay: Toxicity in ICR mouse assessed as effect on food consumption at 150 mg/kg, po administered via gavage once daily for 14 days; assay type: organism-based; settings: in vivo, 336 h
Method in brief: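 ICR mice, 5 male + 5 female per group, gavage once daily for 14 days, vehicle control; food intake recorded on day 1 of dosing and then twice weekly, with daily clinical observation.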

[3] = Protein binding in human plasma at 10 uM after 6 hrs by UPLC-MS/MS based equilibrium dialysis method; assay type: ADME, cell-free; settings: read-out: PPB (converted)
Method in brief: (§1)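 Equilibrium dialysis: plasma (pH 7.4) preincubated 15 min at 37 °C, spiked with compound at 1 or 10 µM (0.5% DMSO final); dialysed against 100 mM phosphate buffer pH 7.4, 6 h at 37 °C, 100 rpm; donor and receiver samples analysed by UPLC-MS/MS.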

[4] = Cmax in mouse at 10 mg/kg, ig administered as single dose by UPLC-MS/MS analysis; assay type: ADME, organism-based; set-up: dose 10 mg/kg, route intragastric; settings: in vivo, po
Method in brief: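 Adult male mice (12 h light-dark, 22 °C, 55% humidity) fasted 12 h with free water, then given a single 10 mg/kg intragastric dose; plasma concentrations by UPLC-MS/MS; PK parameters calculated by software.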

[5] = Protein binding in dog plasma at 10 uM after 6 hrs by UPLC-MS/MS based equilibrium dialysis method; assay type: ADME, cell-free, Canis lupus familiaris; settings: read-out: PPB (converted); method in brief: as §1
[6] = Metabolic stability in mouse liver microsomes assessed as parent compound remaining at 0.2 uM preincubated for 5 mins followed by NADPH addition measured up to 60 mins by UPLC-MS/MS analysis; assay type: ADME, microsome; settings: read-out: Stability
Method in brief: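 Pooled mouse, rat or human liver microsomes 0.2 mg/mL with 1 mM NADPH, 5 mM MgCl2, 100 mM potassium phosphate pH 7.4 and 0.2 µM compound; 5-min preincubation at 37 °C, NADPH start, sampled at 5, 15, 30, 60 min; ice-cold acetonitrile stop; UPLC-MS/MS; percent parent remaining at 60 min.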

[7] = Ratio of drug uptake in Sprague-Dawley rat liver to plasma at 10 mg/kg, ig administered as single dose measured after 8 hrs by UPLC-MS/MS analysis; assay type: ADME, organism-based; settings: po
hERG (KCNH2) [8] = target: T1, hERG (KCNH2) (Homo sapiens, UniProt Q12809); assay: Inhibition of human ERG assessed as reduction in peak tail current at 3 uM at holding potential of -80 mV by patch clamp method relative to control
T1 sequence (Q12809 whole entry): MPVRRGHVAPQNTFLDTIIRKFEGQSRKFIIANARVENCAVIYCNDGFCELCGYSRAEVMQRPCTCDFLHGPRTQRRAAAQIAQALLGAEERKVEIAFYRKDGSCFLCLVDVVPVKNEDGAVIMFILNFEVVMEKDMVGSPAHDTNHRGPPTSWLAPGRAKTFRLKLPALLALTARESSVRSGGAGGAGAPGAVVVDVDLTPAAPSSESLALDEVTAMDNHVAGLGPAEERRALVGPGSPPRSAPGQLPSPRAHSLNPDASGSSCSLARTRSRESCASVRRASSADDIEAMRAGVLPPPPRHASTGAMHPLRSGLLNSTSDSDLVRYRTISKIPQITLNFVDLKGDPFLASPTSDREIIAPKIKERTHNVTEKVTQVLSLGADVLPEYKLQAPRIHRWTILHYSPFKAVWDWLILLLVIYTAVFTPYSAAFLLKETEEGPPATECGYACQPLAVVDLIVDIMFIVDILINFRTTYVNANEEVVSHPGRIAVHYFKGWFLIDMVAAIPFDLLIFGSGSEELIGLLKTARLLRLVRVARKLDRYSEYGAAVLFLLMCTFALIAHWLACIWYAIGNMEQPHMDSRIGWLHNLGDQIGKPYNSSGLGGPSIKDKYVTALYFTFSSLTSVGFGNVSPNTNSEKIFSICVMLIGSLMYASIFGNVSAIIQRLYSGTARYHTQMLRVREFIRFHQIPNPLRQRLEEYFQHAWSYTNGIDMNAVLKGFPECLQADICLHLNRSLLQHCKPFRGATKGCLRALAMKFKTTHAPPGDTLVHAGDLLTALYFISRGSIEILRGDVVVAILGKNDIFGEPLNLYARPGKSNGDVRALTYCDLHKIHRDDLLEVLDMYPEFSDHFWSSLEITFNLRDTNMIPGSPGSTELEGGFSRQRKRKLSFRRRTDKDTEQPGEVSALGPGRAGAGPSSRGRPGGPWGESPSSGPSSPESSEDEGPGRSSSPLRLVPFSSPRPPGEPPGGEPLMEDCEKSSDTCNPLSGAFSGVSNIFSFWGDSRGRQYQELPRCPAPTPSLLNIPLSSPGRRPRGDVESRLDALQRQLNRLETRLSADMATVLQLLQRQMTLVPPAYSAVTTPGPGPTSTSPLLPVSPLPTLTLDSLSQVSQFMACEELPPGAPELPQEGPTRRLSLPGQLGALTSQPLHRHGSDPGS
Method in brief: (§2)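 Whole-cell patch clamp, room temperature; hold -80 mV, 2 s +50 mV depolarization then 3 s -50 mV repolarization every 30 s; peak tail current referenced to initial 50 ms step to -50 mV; 3 min vehicle stabilization, then test solution until stable (<5% over ~5 sweeps) or 6 min max; mean ± SD, n = 3.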

[9] = Half life in beagle dog at 2 mg/kg, po administered as single dose by UPLC-MS/MS analysis; assay type: ADME, organism-based, Canis lupus familiaris; settings: in vivo
Cytochrome P450 3A4 = Cytochrome P450 3A4 (Homo sapiens, UniProt P08684); assay: Inhibition of CYP3A4 in human liver microsomes at 1 to 10 uM using nifedipine as substrate preincubated for 5 mins followed by NADPH addition measured after 30 mins by UPLC-MS/MS analysis relative to control; assay type: ADME; settings: 0.5 h
Sequence of Cytochrome P450 3A4 (P08684 whole entry): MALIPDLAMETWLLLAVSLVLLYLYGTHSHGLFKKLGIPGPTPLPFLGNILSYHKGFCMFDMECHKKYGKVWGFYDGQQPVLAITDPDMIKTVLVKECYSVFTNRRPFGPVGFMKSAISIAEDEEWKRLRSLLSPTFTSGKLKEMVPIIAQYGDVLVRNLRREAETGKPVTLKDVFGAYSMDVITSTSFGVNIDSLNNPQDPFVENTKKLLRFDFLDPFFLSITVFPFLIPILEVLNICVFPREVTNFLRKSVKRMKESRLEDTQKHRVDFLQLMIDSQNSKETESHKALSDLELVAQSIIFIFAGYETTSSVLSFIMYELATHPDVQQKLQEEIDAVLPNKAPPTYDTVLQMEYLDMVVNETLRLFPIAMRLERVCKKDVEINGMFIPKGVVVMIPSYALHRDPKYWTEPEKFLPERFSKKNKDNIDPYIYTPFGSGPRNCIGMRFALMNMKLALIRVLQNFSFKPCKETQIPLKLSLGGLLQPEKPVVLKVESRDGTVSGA

Cytochrome P450 2C19 = Cytochrome P450 2C19 (Homo sapiens, UniProt P33261); assay: Inhibition of CYP2C19 in human liver microsomes at 1 to 10 uM using (S)-mephenytoin as substrate preincubated for 5 mins followed by NADPH addition measured after 30 mins by UPLC-MS/MS analysis relative to control; assay type: ADME; settings: 0.5 h
Sequence of Cytochrome P450 2C19 (P33261 whole entry): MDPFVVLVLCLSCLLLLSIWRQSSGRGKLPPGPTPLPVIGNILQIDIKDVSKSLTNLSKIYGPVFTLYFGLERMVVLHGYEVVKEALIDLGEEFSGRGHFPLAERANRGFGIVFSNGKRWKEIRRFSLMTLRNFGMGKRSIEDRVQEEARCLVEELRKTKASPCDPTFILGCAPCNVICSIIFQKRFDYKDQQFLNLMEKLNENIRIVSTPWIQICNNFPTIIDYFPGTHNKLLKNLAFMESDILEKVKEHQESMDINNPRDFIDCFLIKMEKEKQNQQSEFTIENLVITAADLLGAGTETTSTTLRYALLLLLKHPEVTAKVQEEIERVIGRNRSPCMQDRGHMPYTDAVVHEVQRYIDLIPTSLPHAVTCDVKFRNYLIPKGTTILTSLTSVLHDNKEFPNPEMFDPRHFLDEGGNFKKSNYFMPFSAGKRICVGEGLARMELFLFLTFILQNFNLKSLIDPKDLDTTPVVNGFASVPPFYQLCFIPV

Cytochrome P450 2B6 = target: T2, Cytochrome P450 2B6 (Homo sapiens, UniProt P20813); assay: Inhibition of CYP2B6 in human liver microsomes at 1 to 10 uM using bupropion hydrochloride as substrate preincubated for 5 mins followed by NADPH addition measured after 30 mins by UPLC-MS/MS analysis relative to control; assay type: ADME; settings: 0.5 h
T2 sequence (P20813 whole entry): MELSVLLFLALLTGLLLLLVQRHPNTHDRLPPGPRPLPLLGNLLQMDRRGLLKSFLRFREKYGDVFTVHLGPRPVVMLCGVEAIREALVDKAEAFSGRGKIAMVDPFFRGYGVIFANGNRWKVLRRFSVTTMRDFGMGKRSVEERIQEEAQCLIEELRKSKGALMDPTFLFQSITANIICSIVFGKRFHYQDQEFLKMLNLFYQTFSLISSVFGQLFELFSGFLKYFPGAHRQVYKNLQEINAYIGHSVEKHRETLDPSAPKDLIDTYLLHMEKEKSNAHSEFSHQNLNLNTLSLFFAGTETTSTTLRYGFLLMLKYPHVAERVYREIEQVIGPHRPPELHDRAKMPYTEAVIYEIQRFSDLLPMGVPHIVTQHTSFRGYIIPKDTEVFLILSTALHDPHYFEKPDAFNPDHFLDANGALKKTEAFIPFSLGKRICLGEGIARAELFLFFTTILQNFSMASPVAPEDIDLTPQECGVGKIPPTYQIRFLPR

Mus musculus [10] = assay: Toxicity in ICR mouse assessed as serum glutamate dehydrogenase level at 150 mg/kg, po administered via gavage once daily for 14 days (reference value: 13.78 +/- 2.86 U/L); assay type: organism-based; settings: in vivo, 336 h
[11] = Protein binding in human plasma at 1 uM after 6 hrs by UPLC-MS/MS based equilibrium dialysis method; assay type: ADME, cell-free; settings: read-out: PPB (converted); method in brief: as §1
hERG (KCNH2) [12] = target: T1, hERG (KCNH2); assay: Inhibition of human ERG assessed as reduction in peak tail current at 10 uM at holding potential of -80 mV by patch clamp method relative to control; method in brief: as §2
Cytochrome P450 1A2 = target: T3, Cytochrome P450 1A2 (Homo sapiens, UniProt P05177); assay: Inhibition of CYP1A2 in human liver microsomes at 1 to 10 uM using phenacetin as substrate preincubated for 5 mins followed by NADPH addition measured after 30 mins by UPLC-MS/MS analysis relative to control; assay type: ADME; settings: 0.5 h
T3 sequence (P05177 whole entry): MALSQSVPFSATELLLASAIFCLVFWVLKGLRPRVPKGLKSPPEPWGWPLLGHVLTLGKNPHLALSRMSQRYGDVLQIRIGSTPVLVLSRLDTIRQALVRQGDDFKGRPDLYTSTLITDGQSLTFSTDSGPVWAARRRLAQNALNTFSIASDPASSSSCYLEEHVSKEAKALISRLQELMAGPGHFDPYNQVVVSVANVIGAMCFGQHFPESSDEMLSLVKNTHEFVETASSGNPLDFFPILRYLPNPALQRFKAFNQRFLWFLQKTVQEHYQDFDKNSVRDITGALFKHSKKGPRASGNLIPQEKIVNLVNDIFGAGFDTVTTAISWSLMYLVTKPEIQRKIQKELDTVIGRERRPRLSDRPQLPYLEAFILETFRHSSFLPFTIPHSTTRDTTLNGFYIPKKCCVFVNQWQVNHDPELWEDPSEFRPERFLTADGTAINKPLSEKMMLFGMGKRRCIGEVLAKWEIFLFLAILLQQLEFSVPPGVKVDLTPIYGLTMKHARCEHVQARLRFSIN

Which results are given for `CC[Si](CC)(CC)c1ccc(N2[C@H](c3ccc(NC(=O)[C@@H]4CCCN4C(=O)[C@@H](NC(=O)OC)C(C)C)cc3)CC[C@H]2c2ccc(NC(=O)[C@@H]3CCCN3C(=O)[C@@H](NC(=O)OC)C(C)C)cc2)cc1`?
Kp at 0.5 h [1]: 7.22; Activity (Mus musculus [2]): Non-Toxic; fraction unbound at 6 h, 10 µM [3]: 8e-05; Cmax [4]: 198 ng/mL; fraction unbound at 6 h, 10 µM [5]: 6e-05; remaining at 1 h, 0.2 µM [6]: 92.7%; Kp at 8 h [7]: 52.9; inhibition at 3 µM (hERG (KCNH2) [8]): 6.9%; half-life [9]: 12.7 h; inhibition (INH) (Cytochrome P450 3A4): Not Active; inhibition (INH) (Cytochrome P450 2C19): Not Active; inhibition (INH) (Cytochrome P450 2B6): Not Active; Activity (Mus musculus [10]): 15.1 U/L; fraction unbound at 6 h, 1 µM [11]: 8e-05; inhibition at 10 µM (hERG (KCNH2) [12]): 8.7%; inhibition (INH) (Cytochrome P450 1A2): Not Active

With `COC(=O)N[C@H](C(=O)N1CCC[C@H]1C(=O)Nc1ccc([C@@H]2CC[C@@H](c3ccc(NC(=O)[C@@H]4CCCN4C(=O)[C@@H](NC(=O)OC)C(C)C)cc3)N2c2ccc(C(C)(C)C)cc2)cc1)C(C)C` [OMBITASVIR] as the molecule, how does the Kp at 0.5 h [1] read?
The Kp at 0.5 h was 43.4.

And the fraction unbound at 6 h, 10 µM [3]?
The fraction unbound at 6 h, 10 µM was 4e-05.

And the Cmax [4]?
Its Cmax is 583 ng/mL.

And the fraction unbound at 6 h, 10 µM [5]?
The fraction unbound at 6 h, 10 µM was 1e-05.

And the remaining at 1 h, 0.2 µM [6]?
Its remaining at 1 h, 0.2 µM is 88.7%.

What about the Kp at 8 h [7] of the same molecule?
Its Kp at 8 h is 33.5.

What about the inhibition at 3 µM (hERG (KCNH2) [8]) of the same molecule?
The inhibition at 3 µM was 1.1%.

And the half-life [9]?
The half-life was 11.1 h.

What about the “inhibition (INH)” value (Cytochrome P450 3A4) of the same molecule?
The value was “Not Active”.

And the “inhibition (INH)” value (Cytochrome P450 2C19)?
Its value is “Not Active”.

What about the “inhibition (INH)” value (Cytochrome P450 2B6) of the same molecule?
The value was “Not Active”.

And the fraction unbound at 6 h, 1 µM [11]?
Its fraction unbound at 6 h, 1 µM is 3e-05.

And the inhibition at 10 µM (hERG (KCNH2) [12])?
Its inhibition at 10 µM is 1.8%.

And the “inhibition (INH)” value (Cytochrome P450 1A2)?
Its value is “Not Active”.
